Laboratory results taken from ChEMBL document CHEMBL5032497, “Rational Alteration of Pharmacokinetics of Chiral Fluorinated and Deuterated Derivatives of Emixustat for Retinal Therapy” (J Med Chem, 2021).

Target: Retinoid isomerohydrolase (Bos taurus, UniProt Q28175)
Assay: Inhibition of RPE65 in bovine retinal pigment epithelium microsomes assessed as decrease of 11-cis-retinol using trans-retinol measured after 1 hr by normal phase HPLC analysis
Design: species or system Retina, Microsome
Conditions: not given; call rule not given here

Sequence of Retinoid isomerohydrolase (Q28175 whole entry): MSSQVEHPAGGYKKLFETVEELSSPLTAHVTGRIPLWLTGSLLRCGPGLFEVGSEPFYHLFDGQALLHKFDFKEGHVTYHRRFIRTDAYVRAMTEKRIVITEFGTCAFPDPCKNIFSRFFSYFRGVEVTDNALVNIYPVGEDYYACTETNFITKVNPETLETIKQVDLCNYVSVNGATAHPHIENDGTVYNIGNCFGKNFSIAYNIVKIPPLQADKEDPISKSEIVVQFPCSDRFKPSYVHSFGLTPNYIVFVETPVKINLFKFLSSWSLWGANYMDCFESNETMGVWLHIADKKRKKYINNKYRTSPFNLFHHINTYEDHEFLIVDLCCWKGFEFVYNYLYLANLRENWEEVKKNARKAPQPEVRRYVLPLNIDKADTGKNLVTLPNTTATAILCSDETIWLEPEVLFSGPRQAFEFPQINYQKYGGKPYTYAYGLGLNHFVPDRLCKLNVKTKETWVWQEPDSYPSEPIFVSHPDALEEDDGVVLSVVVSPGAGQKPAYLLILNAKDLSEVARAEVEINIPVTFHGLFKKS

Structure (SMILES) | IC50 [nM]
CCCC(CCC)COc1cccc(C(O)CCN)c1F (racemic) | 287
CCCC(CCC)COc1cc(F)cc(C(O)CCN)c1 (racemic; 25) | 295
CCCC(CCC)COc1cc(F)cc(C(O)CCN)c1 (racemic; 26) | 184
CCCC(CCC)COc1ccc(F)c(C(O)CCN)c1 (racemic; 27) | 157
CCCC(CCC)COc1ccc(F)c(C(O)CCN)c1 (racemic; 28) | 132

Tested on: not listed separately
Assay: Drug distribution in wild type BL/6J mouse eyes measured at 380 nM, IP administered single dose per eye after 3 hrs by LC-MS/MS electrospray ionization fragmentation spectra method
Assay type: ADME, tissue-based
Conditions: in vivo, 0.38 µM
Outline: (§1)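 Eight-week-old BL/6J mice got one i.p. dose of 380 nmol in 50 μL DMSO and were sacrificed at 3 h, 1 day or 7 days. Both eyes were homogenized in acetonitrile, and the extract was dried and reconstituted in 50% methanol/water. Analysis was by C18 LC-MS/MS with ESI and a formic acid/acetonitrile gradient.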

Structure (SMILES) | Drug uptake
NCCC(O)c1cccc(OCC2CCC(F)(F)CC2)c1 (centres undefined) | 176 pmol
CCCC(CCC)COc1cc([C@H](O)CCN)ccc1F | Not Active
NCCC(O)c1ccc(F)c(OCC2CCCCC2)c1 (centres undefined) | Not Active

Tested on: not listed separately
Assay: Drug distribution in wild type BL/6J mouse eyes measured at 380 nM, IP administered single dose per eye after 7 days by LC-MS/MS electrospray ionization fragmentation spectra method
Assay type: ADME, tissue-based
Conditions: in vivo, 168 h, 0.38 µM, time 7 day
Outline: as §1, with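 “gradient. The transition monitored was water loss (−18 Da), or −47 Da for one analog.” for “gradient.”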

Structure (SMILES) | Drug uptake [pmol]
NCCC(O)c1cccc(OCC2CCC(F)(F)CC2)c1 (centres undefined) | 21
